Assay results as given in ChEMBL document CHEMBL3632593, “3-Nitrotriazole-based piperazides as potent antitrypanosomal agents” (Eur J Med Chem, 2015).

Experiments:
Trypanosoma cruzi [1] = assay: Antichagasic activity against amastigote forms of Trypanosoma cruzi Tulahuen C4 assessed as inhibition of growth; assay type: functional, organism-based
In short: (§1)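 Parasite growth assay run in 96-well format per an earlier protocol. Dose–response curves were constructed, and the 50% growth-inhibitory concentration was calculated by linear regression from the sigmoidal dose–inhibition curves.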

[2] = Selectivity index, ratio of IC50 for rat L6 cells to IC50 for amastigote forms of Leishmania donovani MHOM/ET/67/L82
L6 = assay: Cytotoxicity against rat L6 cells assessed as cell viability; assay type: cell-based
[3] = Selectivity index, ratio of IC50 for rat L6 cells to IC50 for amastigote forms of Trypanosoma cruzi Tulahuen C4
[4] = tested on: Trypanosoma brucei rhodesiense; assay: Antitrypanosomal activity against bloodstream trypomastigote forms of Trypanosoma brucei rhodesiense STIB 900 assessed as inhibition of growth; assay type: functional, organism-based; in short: as §1
Leishmania donovani = assay: Antileishmanial activity against axenic amastigote forms of Leishmania donovani MHOM/ET/67/L82 assessed as inhibition of growth; assay type: functional, organism-based; in short: as §1
[5] = Selectivity index, ratio of IC50 for rat L6 cells to IC50 for bloodstream trypomastigote forms of Trypanosoma brucei rhodesiense STIB 900
Trypanosoma cruzi [6] = assay: Activity of histidine tagged recombinant Trypanosoma cruzi type 1 nitroreductase assessed as NADH oxidation at 100 uM by spectrophotometry method
In short: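 Purified recombinant T. cruzi type I nitroreductase, prepared and assayed per earlier work. Specific activity expressed as NADH oxidized per min per mg protein.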

[7] = tested on: Trypanosoma brucei brucei; assay: Activity of histidine tagged recombinant Trypanosoma brucei brucei type 1 nitroreductase assessed as NADH oxidation at 100 uM by spectrophotometry method
In short: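 Purified recombinant his-tagged T. b. brucei type I nitroreductase. Each nitrotriazole substrate at 100 µM with NADH at 100 µM. NADH oxidation followed spectrophotometrically at 340 nm. Specific activity expressed as nmol NADH oxidized per min per mg enzyme.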

[8] = tested on: Trypanosoma brucei brucei; assay: Antimicrobial activity against bloodstream forms of Trypanosoma brucei brucei assessed as reduction in cell viability after 3 days by alamar blue assay; assay type: functional, organism-based; conditions: 72 h
[9] = Half life in human liver S9 microsomes in absence of NADPH by LC-MS/MS method
[10] = tested on: Trypanosoma brucei brucei; assay: Antimicrobial activity against bloodstream forms of Trypanosoma brucei brucei overexpressing type I nitroreductase assessed as reduction in cell viability after 3 days by alamar blue assay in presence of tetracycline; assay type: functional, organism-based; conditions: 72 h
[11] = tested on: Trypanosoma brucei brucei; assay: Antimicrobial activity against bloodstream forms of Trypanosoma brucei brucei overexpressing type I nitroreductase assessed as reduction in cell viability after 3 days by alamar blue assay in absence of tetracycline; assay type: functional, organism-based; conditions: 72 h
[12] = Half life in human liver S9 microsomes in presence of NADPH by LC-MS/MS method
[13] = tested on: Trypanosoma brucei brucei; assay: Ratio of IC50 for bloodstream forms of Trypanosoma brucei brucei overexpressing type I nitroreductase in absence of tetracycline to IC50 for bloodstream forms of Trypanosoma brucei brucei overexpressing type I nitroreductase in presence of tetracycline; assay type: functional
Trypanosoma cruzi [14] = assay: Antichagasic activity against firefly luciferase expressing trypamastigote forms of transgenic Trypanosoma cruzi Y infected in Balb/c mouse assessed as reduction in parasite level at 15 mg/kg/day, ip dosed for 10 days by luciferase reporter gene assay; assay type: functional; conditions: 240 h
In short: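 Balb/c mice were infected with luciferase-expressing T. cruzi Y trypomastigotes and imaged at baseline after i.p. D-luciferin 150 mg/kg in PBS. Ratio = post-treatment / pre-treatment luciferase signal per animal; group mean ± SD.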

Cytochrome P450 2C8 = molecular target: T1, Cytochrome P450 2C8 (Homo sapiens, UniProt P10632); assay: Inhibition of CYP2C8 in human Liver microsomes after 5 mins by LC-MS/MS method
T1 sequence (P10632 whole entry): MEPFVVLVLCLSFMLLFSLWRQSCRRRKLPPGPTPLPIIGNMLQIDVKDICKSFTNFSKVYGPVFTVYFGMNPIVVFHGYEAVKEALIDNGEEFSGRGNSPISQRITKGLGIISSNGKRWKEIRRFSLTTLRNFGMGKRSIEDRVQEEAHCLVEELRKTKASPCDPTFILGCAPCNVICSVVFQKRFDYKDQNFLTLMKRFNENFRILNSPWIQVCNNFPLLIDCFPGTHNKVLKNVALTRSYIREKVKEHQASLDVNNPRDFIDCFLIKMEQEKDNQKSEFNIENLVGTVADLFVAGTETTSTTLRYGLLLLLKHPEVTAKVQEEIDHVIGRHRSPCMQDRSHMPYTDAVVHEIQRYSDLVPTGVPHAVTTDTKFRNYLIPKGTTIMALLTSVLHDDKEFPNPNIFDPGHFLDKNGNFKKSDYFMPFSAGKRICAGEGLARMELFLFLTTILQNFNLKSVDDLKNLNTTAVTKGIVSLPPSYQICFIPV

Cytochrome P450 2C19 = Cytochrome P450 2C19 (Homo sapiens, UniProt P33261); assay: Inhibition of CYP2C19 in human Liver microsomes after 35 mins by LC-MS/MS method
Cytochrome P450 2D6 = Cytochrome P450 2D6 (Homo sapiens, UniProt P10635); assay: Inhibition of CYP2D6 in human Liver microsomes after 5 mins by LC-MS/MS method
Cytochrome P450 2C9 = Cytochrome P450 2C9 (Homo sapiens, UniProt P11712); assay: Inhibition of CYP2C9 in human Liver microsomes after 5 mins by LC-MS/MS method
Cytochrome P450 3A4 = Cytochrome P450 3A4 (Homo sapiens, UniProt P08684); assay: Inhibition of CYP3A4 in human Liver microsomes after 5 mins by LC-MS/MS method
[15] = Efflux ratio of permeability from basolateral to apical side over apical to basolateral side in human Caco2 cells after 2 hrs by LC-MS/MS method; conditions: Caco-2
Mus musculus = assay: Toxicity in Balb/c mouse infected with firefly luciferase expressing trypamastigote forms of transgenic Trypanosoma cruzi Y at 15 mg/kg/day, ip dosed for 10 days; assay type: organism-based; conditions: in vivo, 240 h

Sequence of Cytochrome P450 2C9 (P11712 whole entry): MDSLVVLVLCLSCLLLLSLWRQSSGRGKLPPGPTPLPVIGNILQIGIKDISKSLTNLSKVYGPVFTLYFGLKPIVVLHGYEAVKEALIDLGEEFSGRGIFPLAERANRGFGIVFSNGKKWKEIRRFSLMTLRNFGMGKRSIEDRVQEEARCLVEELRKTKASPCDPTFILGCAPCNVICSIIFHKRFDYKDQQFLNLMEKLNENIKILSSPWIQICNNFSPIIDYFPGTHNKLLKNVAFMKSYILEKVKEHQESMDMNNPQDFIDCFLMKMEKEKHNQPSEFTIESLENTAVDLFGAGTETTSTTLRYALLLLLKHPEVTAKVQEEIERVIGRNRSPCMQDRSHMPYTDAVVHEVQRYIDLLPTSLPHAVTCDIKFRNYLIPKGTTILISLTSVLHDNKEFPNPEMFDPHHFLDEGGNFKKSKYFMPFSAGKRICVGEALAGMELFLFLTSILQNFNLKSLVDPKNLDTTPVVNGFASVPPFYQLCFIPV
Sequence of Cytochrome P450 3A4 (P08684 whole entry): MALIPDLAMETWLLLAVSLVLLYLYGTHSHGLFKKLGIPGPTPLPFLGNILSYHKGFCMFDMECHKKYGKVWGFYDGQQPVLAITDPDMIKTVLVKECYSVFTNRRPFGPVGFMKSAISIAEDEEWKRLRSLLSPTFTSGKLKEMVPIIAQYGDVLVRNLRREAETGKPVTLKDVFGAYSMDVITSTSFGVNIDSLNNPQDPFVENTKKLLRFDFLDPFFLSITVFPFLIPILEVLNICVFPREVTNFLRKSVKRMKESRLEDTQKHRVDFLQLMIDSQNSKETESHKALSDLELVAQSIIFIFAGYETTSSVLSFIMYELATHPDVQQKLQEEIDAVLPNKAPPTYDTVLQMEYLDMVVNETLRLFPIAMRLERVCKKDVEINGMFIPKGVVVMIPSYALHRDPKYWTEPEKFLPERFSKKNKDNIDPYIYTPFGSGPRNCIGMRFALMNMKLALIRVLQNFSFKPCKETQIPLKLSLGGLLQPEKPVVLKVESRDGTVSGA
Sequence of Cytochrome P450 2D6 (P10635 whole entry): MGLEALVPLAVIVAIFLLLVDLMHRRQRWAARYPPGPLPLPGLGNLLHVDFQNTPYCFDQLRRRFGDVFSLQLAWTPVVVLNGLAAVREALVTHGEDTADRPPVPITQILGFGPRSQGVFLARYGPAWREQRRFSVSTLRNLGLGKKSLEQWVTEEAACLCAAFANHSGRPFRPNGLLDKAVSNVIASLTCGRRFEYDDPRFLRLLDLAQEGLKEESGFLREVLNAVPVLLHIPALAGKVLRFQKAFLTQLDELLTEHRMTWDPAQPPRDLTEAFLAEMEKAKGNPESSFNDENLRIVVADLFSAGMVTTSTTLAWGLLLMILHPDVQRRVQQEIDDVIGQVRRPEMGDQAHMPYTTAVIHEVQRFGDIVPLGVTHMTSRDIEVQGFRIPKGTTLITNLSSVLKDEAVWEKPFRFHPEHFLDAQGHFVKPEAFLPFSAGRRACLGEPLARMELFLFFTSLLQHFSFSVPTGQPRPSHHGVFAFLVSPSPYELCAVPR
Sequence of Cytochrome P450 2C19 (P33261 whole entry): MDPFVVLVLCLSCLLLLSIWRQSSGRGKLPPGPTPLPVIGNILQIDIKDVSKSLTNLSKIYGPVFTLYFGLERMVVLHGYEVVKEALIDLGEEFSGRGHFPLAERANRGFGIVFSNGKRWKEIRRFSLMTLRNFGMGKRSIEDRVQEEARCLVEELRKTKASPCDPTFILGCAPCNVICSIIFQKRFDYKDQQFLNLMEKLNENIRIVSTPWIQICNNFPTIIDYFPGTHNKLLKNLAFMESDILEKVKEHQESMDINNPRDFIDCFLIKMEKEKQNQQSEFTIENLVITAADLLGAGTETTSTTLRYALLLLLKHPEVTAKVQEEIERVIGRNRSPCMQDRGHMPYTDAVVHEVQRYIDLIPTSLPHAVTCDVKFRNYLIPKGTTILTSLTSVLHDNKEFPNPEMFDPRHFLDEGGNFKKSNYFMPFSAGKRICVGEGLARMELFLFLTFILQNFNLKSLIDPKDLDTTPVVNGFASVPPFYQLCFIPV

| SMILES | IC50 (Trypanosoma cruzi [1]) [µM] | selectivity ratio ([2]; L6 cells) | IC50 (L6) [µM] | selectivity ratio ([3]; L6 cells) | IC50 [4] [µM] | IC50 (Leishmania donovani) [µM] | selectivity ratio ([5]; L6 cells) | Activity (Trypanosoma cruzi [6]) [nmol/min/mg] | Activity [7] [nmol/min/mg] | IC50 [8] [µM] | also measured |
| --- | --- | --- | --- | --- | --- | --- | --- | --- | --- | --- | --- |
| O=C(Cn1cnc([N+](=O)[O-])n1)N1CCN(c2ccccn2)CC1 | 4.64 | 9.35 | 173 | 37.3 | 19.3 | 18.5 | 8.98 |  |  |  |  |
| Cc1ccc(N2CCN(CC(=O)N3CCN(c4ccc(C)cc4)CC3)CC2)cc1 | 29.8 | 9 | 213 | 7 | 26.3 | 24.2 | 8.1 |  |  |  |  |
| O=C(Cn1cnc([N+](=O)[O-])n1)N1CCN(C(=O)C2CC2)CC1 | 148 | 5.12 | 156 | 1.05 | 85.2 | 30.6 | 1.83 |  |  |  |  |
| O=C(Cn1cnc([N+](=O)[O-])n1)N1CCN(c2ncccn2)CC1 | 10 | 6.52 | 150 | 15 | 33.4 | 22.9 | 4.5 | 743 | 2060 | > 30 |  |
| O=C(Cn1cnc([N+](=O)[O-])n1)N1CCN(Cc2ccc(C(F)(F)F)cc2)CC1 | 0.862 |  | 111 |  | 1.39 | 9.7 |  | 701 | 3800 | 26 | half-life [9]: > 3 h; IC50 [10]: 1.78 µM; IC50 [11]: > 30 µM; half-life [12]: > 3 h |
| O=C(Cn1cnc([N+](=O)[O-])n1)N1CCN(c2ccc(Cl)cc2)CC1 | 1.12 | > 30 | > 285 | > 254 | 74.3 | 9.39 | > 4 | 761 | 2180 | > 30 |  |
| O=C(Cn1cnc([N+](=O)[O-])n1)N1CCN(c2ccc(C(F)(F)F)cc2)CC1 | 0.596 | 108 | 202 | 340 | 4.22 | 1.88 | 48 | 707 | 2190 | 17.5 | Ratio IC50 [13]: 16; IC50 [10]: 0.85 µM; IC50 [11]: 13.6 µM |
| O=C(CN1CCN(c2ccc(Cl)cc2)CC1)N1CCN(c2ccc(Cl)cc2)CC1 | 6.06 | 6 | 116 | 19 | 12.6 | 18 | 9 |  |  |  |  |
| Cc1ccc(N2CCN(C(=O)Cn3cnc([N+](=O)[O-])n3)CC2)cc1 | 1.33 | 14 | 148 | 112 | 9.91 | 10.8 | 15 | 787 | 2190 | > 30 |  |
| N#Cc1ccccc1N1CCN(C(=O)Cn2cnc([N+](=O)[O-])n2)CC1 | 2.85 | 15 | 213 | 75 | 11.3 | 14.6 | 19 |  |  |  |  |
| O=C(Cn1ccnc1[N+](=O)[O-])NCc1ccccc1 [BENZNIDAZOLE] |  |  |  |  |  |  |  | 680 | 1540 |  | inhibition in vivo at 15 mg/kg/day (Trypanosoma cruzi [14]): 99% |
| O=C(Cn1cnc([N+](=O)[O-])n1)N1CCN(Cc2ccc(Cl)c(Cl)c2)CC1 | 0.298 |  | 59.9 |  | 0.231 | 8.13 |  | 745 | 3730 | 3.59 | selectivity ratio ([2]; l6): 7.36; IC50 (Cytochrome P450 2C8): > 20 µM; IC50 (Cytochrome P450 2C19): > 20 µM; selectivity ratio ([3]; l6): 201; IC50 (Cytochrome P450 2D6): > 20 µM; IC50 (Cytochrome P450 2C9): > 20 µM; Ratio IC50 [13]: 7.2; IC50 [10]: 0.58 µM; IC50 [11]: 4.13 µM; IC50 (Cytochrome P450 3A4): > 20 µM; selectivity ratio ([5]; l6): 260; efflux ratio at 2 h [15]: 0.91 |
| O=C(CN1CCN(c2ccc(C(F)(F)F)cc2)CC1)N1CCN(c2ccc(C(F)(F)F)cc2)CC1 | 2.71 | 6 | 31.7 | 12 | 24.6 | 5.03 | 1.2 |  |  |  |  |
| O=C(Cn1cnc([N+](=O)[O-])n1)N1CCN(c2ccc(Cl)c(Cl)c2)CC1 | 0.169 | 89 | 108 | 641 | 4.48 | 1.22 | 24 | 753 | 2320 | 4.73 | inhibition in vivo at 15 mg/kg/day (Trypanosoma cruzi [14]): 77%; Activity (Mus musculus): Non-toxic; Ratio IC50 [13]: 12.3; IC50 [10]: 0.65 µM; IC50 [11]: 7.97 µM |
| O=C(CN1CCN(c2ccc(Cl)c(Cl)c2)CC1)N1CCN(c2ccc(Cl)c(Cl)c2)CC1 | 1.81 | 3 | 20.2 | 11 | 26 | 6.27 | < 1 |  |  |  |  |
| O=C(Cn1cnc([N+](=O)[O-])n1)N1CCN(C(c2ccccc2)c2ccc(Cl)cc2)CC1 (centres undefined) | 0.073 | 14.6 | 21.9 | 302 | 3.41 | 1.45 | 6.43 | 672 | 3910 | 2.75 | Ratio IC50 [13]: 3.7; IC50 [10]: 1.04 µM; IC50 [11]: 3.86 µM |
| COc1ccc(N2CCN(C(=O)Cn3cnc([N+](=O)[O-])n3)CC2)cc1 | 2.42 | 7.18 | 133 | 54.7 | 16.4 | 18.5 | 8.1 |  |  |  |  |
| O=C(Cn1ccnc1[N+](=O)[O-])N1CCN(c2ncccn2)CC1 | 142 | 2.11 | 280 | 1.97 | 157 | 133 | 1.79 |  |  |  |  |
| N#Cc1ccccc1N1CCN(CC(=O)N2CCN(c3ccccc3C#N)CC2)CC1 | 25.7 | 4 | 127 | 5 | 12.8 | 24.3 | 9.9 |  |  |  |  |
